Results as given in ChEMBL document CHEMBL4177526, “Discovery and structure activity relationship of the first potent cryptosporidium FIKK kinase inhibitor” (Bioorg Med Chem, 2017).

Experiments:
[1] = Inhibition of Cryptosporidium parvum CDPK1 using PLARTLSVAGLPGKK peptide as substrate by NADH coupled LDH-PK ATPase assay
Outline: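 NADH-coupled LDH-PK ATPase read-out with 1.2 nM recombinant CpCDPK1, 0.25 mM ATP, 0.1 mM Syntide 2.0 peptide and 2 mM CaCl2. Inhibitors were made as 10 mM DMSO stocks and tested in 2-fold serial dilutions. IC50 is the average of triplicate experiments.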

Cryptosporidium parvum = test: Inhibition of recombinant Cryptosporidium parvum FIKK assessed as change in melting temperature at 50 uM by differential static light scattering method
[2] = biological target: Homeodomain-interacting protein kinase 2 (Homo sapiens) (UniProt Q9H2X6); test: Inhibition of human HIPK2 (165 to 564 residues) assessed as residual activity at 500 nM in presence of 33P-ATP by filter binding assay relative to control
[3] = biological target: Ribosomal protein S6 kinase alpha-1 (Homo sapiens) (UniProt Q15418); test: Inhibition of human RSK1 (1 to 735 residues) assessed as residual activity at 500 nM in presence of 33P-ATP by filter binding assay relative to control
[4] = biological target: Tyrosine-protein kinase JAK2 (Homo sapiens) (UniProt O60674); test: Inhibition of JAK2 (unknown origin) assessed as residual activity at 500 nM relative to control
[5] = biological target: Serine/threonine-protein kinase Sgk1 (Homo sapiens) (UniProt O00141); test: Inhibition of human SGK1 (60 to 431 residues) assessed as residual activity at 500 nM in presence of 33P-ATP by filter binding assay relative to control
[6] = test system: Serine/threonine-protein kinase OSR1 (Homo sapiens), O95747 [T185E]; test: Inhibition of human OSR1 T185E mutant (1 to 342 residues) assessed as residual activity at 500 nM in presence of 33P-ATP by scintillation counting method relative to control
[7] = biological target: Mitogen-activated protein kinase kinase kinase kinase 3 (Homo sapiens) (UniProt Q8IVH8); test: Inhibition of human MAP4K3 (1 to 873 residues) assessed as residual activity at 500 nM in presence of 33P-ATP by filter binding assay relative to control
[8] = biological target: Dual specificity tyrosine-phosphorylation-regulated kinase 2 (Homo sapiens) (UniProt Q92630); test: Inhibition of human DYRK2 (3 to 528 residues) assessed as residual activity at 500 nM in presence of 33P-ATP by filter binding assay relative to control
[9] = biological target: cAMP-dependent protein kinase catalytic subunit alpha (Homo sapiens) (UniProt P17612); test: Inhibition of human PKAalpha (2 to 351 residues) assessed as residual activity at 500 nM in presence of 33P-ATP by filter binding assay relative to control
[10] = test system: RAC-alpha serine/threonine-protein kinase (Homo sapiens), P31749 [S473D]; test: Inhibition of human PKBalpha S473D mutant (118 to 480 residues) assessed as residual activity at 500 nM in presence of 33P-ATP by filter binding assay relative to control
[11] = biological target: Inhibitor of nuclear factor kappa-B kinase subunit beta (Homo sapiens) (UniProt O14920); test: Inhibition of human IKKbeta (1 to 736 residues) assessed as residual activity at 500 nM in presence of 33P-ATP by filter binding assay relative to control
[12] = biological target: Tau-tubulin kinase 1 (Homo sapiens) (UniProt Q5TCY1); test: Inhibition of human TTBK1 (1 to 1321 residues) assessed as residual activity at 500 nM in presence of 33P-ATP by filter binding assay relative to control
[13] = biological target: Serine/threonine-protein kinase 3 (Homo sapiens) (UniProt Q13188); test: Inhibition of human MST2 (2 to 491 residues) assessed as residual activity at 500 nM in presence of 33P-ATP by filter binding assay relative to control
[14] = biological target: Tyrosine-protein kinase BTK (Homo sapiens) (UniProt Q06187); test: Inhibition of human BTK (2 to 659 residues) assessed as residual activity at 500 nM in presence of 33P-ATP by filter binding assay relative to control
[15] = biological target: Serine/threonine-protein kinase STK11 (Homo sapiens) (UniProt Q15831); test: Inhibition of human LKB1 (1 to 433 residues) assessed as residual activity at 500 nM in presence of 33P-ATP by filter binding assay relative to control
[16] = biological target: Mitogen-activated protein kinase 7 (Homo sapiens) (UniProt Q13164); test: Inhibition of human ERK5 (1 to 816 residues) assessed as residual activity at 500 nM in presence of 33P-ATP by filter binding assay relative to control
[17] = biological target: Serine/threonine-protein kinase 16 (Homo sapiens) (UniProt O75716); test: Inhibition of human MPSK1 (1 to 305 residues) assessed as residual activity at 500 nM in presence of 33P-ATP by filter binding assay relative to control
[18] = biological target: Casein kinase I isoform delta (Homo sapiens) (UniProt P48730); test: Inhibition of human CK1delta (1 to 415 residues) assessed as residual activity at 500 nM in presence of 33P-ATP by filter binding assay relative to control
[19] = biological target: Serine/threonine-protein kinase pim-1 (Homo sapiens) (UniProt P11309); test: Inhibition of human PIM1 (2 to 313 residues) assessed as residual activity at 500 nM in presence of 33P-ATP by filter binding assay relative to control
[20] = biological target: Ephrin type-B receptor 2 (Homo sapiens) (UniProt P29323); test: Inhibition of human EPHB2 (560 to 987 residues) assessed as residual activity at 500 nM in presence of 33P-ATP by filter binding assay relative to control
[21] = biological target: Ephrin type-B receptor 3 (Homo sapiens) (UniProt P54753); test: Inhibition of human EPHB3 (565 to 984 residues) assessed as residual activity at 500 nM in presence of 33P-ATP by filter binding assay relative to control
[22] = biological target: Mitogen-activated protein kinase 1 (Homo sapiens) (UniProt P28482); test: Inhibition of human ERK2 (2 to 360 residues) assessed as residual activity at 500 nM in presence of 33P-ATP by filter binding assay relative to control
[23] = biological target: Vascular endothelial growth factor receptor 2 (Homo sapiens) (UniProt P35968); test: Inhibition of VEGFR2 (unknown origin) assessed as residual activity at 500 nM relative to control
TAK1/TAB1 (Homo sapiens) = TAK1/TAB1 (Homo sapiens) (UniProt Q15750+O43318); test: Inhibition of human TAK1 (1 to 303 residues)/TAB1 (437 to 504 residues) at 500 nM in presence of 33P-ATP by filter binding assay relative to control; assay type: protein-complex assay
[24] = Ratio of EC50 for antiparasitic activity against Cryptosporidium parvum Iowa oocysts infected in human HCT8 cells to IC50 for Cryptosporidium parvum CDPK1; assay type: functional
[25] = Efflux ratio of permeability in human Caco2 cells; assay type: ADME, cell-based; settings: Caco-2

SMILES: Cc1cccc(-c2nc(N)sc2-c2ccc3ncccc3n2)c1
- IC50 [1]: 0.19 µM
- ΔTm (Cryptosporidium parvum): 5.2 °C
- Activity [2]: 131%
- Activity [3]: 128%
- Activity [4]: 125%
- Activity [5]: 124%
- Activity [6]: 119%
- Activity [7]: 118%
- Activity [8]: 116%
- Activity [9]: 115%
- Activity [10]: 115%
- Activity [11]: 114%
- Activity [12]: 112%
- Activity [13]: 109%
- Activity [14]: 105%
- Activity [15]: 101%
- Activity [16]: 100%
- Activity [17]: 99%
- Activity [18]: 97%
- Activity [19]: 97%
- Activity [20]: 95%
- Activity [21]: 89%
- Activity [22]: 80%
- Activity [23]: 41%
- inhibition (TAK1/TAB1 (Homo sapiens)): 60%
- Ratio [24]: 14
- efflux ratio [25]: < 1
